Source: paper PMC11060919 (International journal of antimicrobial agents, 2024)

How the values were obtained:
male Sprague-Dawley rats [1] = experiment: Urinary KIM-1, kidney injury biomarker, 24-hour urine; format: in vivo, Sprague-Dawley rat; settings: dose-matched bolus versus humanized infusion as referent
How it was run: (§1)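 Male Sprague-Dawley rats were housed in metabolic cages, with 24-h urine collected from baseline (day 0) through day 2. On day 1 the glycopeptide was given IV either as 30.8 mg in 6.0 mL saline by variable-rate infusion over 24 hours (n=11), or as 15.4 mg boluses over 2 minutes every 12 hours ×2 plus volume-matching saline infusion (n=8). Analysis: mixed-effects model, day 0 referent, Bonferroni-corrected group-by-day tests.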

male Sprague-Dawley rats [2] = experiment: Urinary clusterin, kidney injury biomarker, 24-hour urine; format: in vivo, Sprague-Dawley rat; settings: dose-matched bolus versus humanized infusion as referent
How it was run: as §1

male Sprague-Dawley rats [3] = experiment: Urinary osteopontin; format: in vivo, Sprague-Dawley rat; settings: dose-matched bolus versus humanized infusion as referent
How it was run: as §1

male Sprague-Dawley rats [4] = experiment: Iohexol-measured GFR; format: in vivo, Sprague-Dawley rat; settings: Baseline (day 0, before vancomycin); dose-matched bolus group versus humanized infusion group as referent; marginal difference, mixed effects model
rat = settings: translational rat model; increased nephrotoxic effect; cited from earlier work

For `CN[C@H](CC(C)C)C(=O)N[C@H]1C(=O)N[C@@H](CC(N)=O)C(=O)N[C@H]2C(=O)N[C@H]3C(=O)N[C@H](C(=O)N[C@H](C(=O)O)c4cc(O)cc(O)c4-c4cc3ccc4O)[C@H](O)c3ccc(c(Cl)c3)Oc3cc2cc(c3O[C@@H]2O[C@H](CO)[C@@H](O)[C@H](O)[C@H]2O[C@H]2C[C@](C)(N)[C@H](O)[C@H](C)O2)Oc2ccc(cc2Cl)[C@H]1O` [vancomycin], the “KIM-1 difference, mean (95% CI)” value (male Sprague-Dawley rats [1]; Day 1) was 9.80 ng, the “KIM-1 difference, mean (95% CI)” value (male Sprague-Dawley rats [1]; Day 2) was -2.27 ng and the “Urinary clusterin difference, mean (95% CI)” value (male Sprague-Dawley rats [2]; Day 1) was 1932 ng. For the same compound, the “Urinary clusterin difference, mean (95% CI)” value (male Sprague-Dawley rats [2]; Day 2) was -3103 ng, the “Urinary OPN difference, mean (95% CI)” value (male Sprague-Dawley rats [3]; Day 1) was -1.76 ng and the “Urinary OPN difference, mean (95% CI)” value (male Sprague-Dawley rats [3]; Day 2) was 0.52 ng. The “GFR difference, mean (95% CI)” value (male Sprague-Dawley rats [4]) was 0.05 mL/min/100 g body weight.
For `Cc1onc(-c2c(F)cccc2Cl)c1C(=O)N[C@@H]1C(=O)N2[C@@H]1SC(C)(C)[C@@H]2C(=O)O` [flucloxacillin], the “increase of urinary KIM-1 when added to vancomycin, compared to vancomycin” value (rat) is listed as 58 to 140 ng/24 hours.
